Results on 17 compounds are retold here after ChEMBL document CHEMBL1134467, “Novel, nonpeptidic cyanamides as potent and reversible inhibitors of human cathepsins K and L” (J Med Chem, 2001).

For orientation: IC50 means the concentration that inhibits the measured activity by half. A high value points to lower potency. The term Ki denotes a dissociation constant, usually derived from enzyme kinetics or from competition with a known ligand. A lower Ki goes with a stronger hold on the target. As usually defined, the half-life is how long it takes for the measured level to halve. Read a low half-life as fast loss. Broadly, the bioavailability is dose-corrected exposure relative to a reference, in per cent. A lower bioavailability goes with little systemic uptake.

The target in data set [1] is T1, Cathepsin K (Homo sapiens, UniProt P43235).
T1 sequence (P43235 whole entry): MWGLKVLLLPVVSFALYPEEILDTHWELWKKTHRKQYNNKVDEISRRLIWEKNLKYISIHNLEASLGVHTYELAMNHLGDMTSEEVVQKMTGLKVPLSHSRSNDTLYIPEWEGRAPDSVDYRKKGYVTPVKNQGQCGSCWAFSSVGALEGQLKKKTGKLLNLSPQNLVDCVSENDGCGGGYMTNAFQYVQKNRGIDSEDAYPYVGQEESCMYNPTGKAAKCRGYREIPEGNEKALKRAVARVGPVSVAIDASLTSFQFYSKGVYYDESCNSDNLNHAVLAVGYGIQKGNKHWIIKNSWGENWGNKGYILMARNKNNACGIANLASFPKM
Put plainly: Inhibitory activity tested against Human Cathepsin K using Z-Phe-Arg-pNA as substrate.

The next data set addresses Cathepsin B (Homo sapiens, UniProt P07858). The data set is described as follows: Inhibitory activity tested against Human Cathepsin B using Z-Phe-Arg-pNA as substrate.
Another data set addresses Procathepsin L (Homo sapiens, UniProt P07711). Put plainly: Inhibitory activity tested against Human Cathepsin L using Z-Phe-Arg-pNA as substrate.
Data set [2] concerns the target T1, Cathepsin K. The data set is described as follows: Effect of 10 mM of GSH on the inhibitory activity of compound against Cathepsin K, at pH 5.5. Put shortly:
(§1)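 Recombinant human cathepsin K IC50 with 10 mM glutathione at pH 5.5 or pH 7.0. Compounds preincubated 30 min with GSH before enzyme addition, then 30 min with enzyme before 25 μM Z-Phe-Arg-pNA. Activity read as OD increase at 405 nm. IC50 fitted to a four-parameter logistic model.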

The target of data set [3] is T1, Cathepsin K. The data set is described as follows: Effect of 10 mM of GSH on the inhibitory activity against Cathepsin K, at pH 7. An outline of the steps: as §1
Data set [4] concerns the target T1, Cathepsin K. The data set is described as follows: Inhibition of Cathepsin K at pH 5.5. An outline of the steps: (§2)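 Recombinant human cathepsin K IC50 without glutathione at pH 5.5 or 7.0. Compound preincubated 30 min with enzyme, then 25 μM Z-Phe-Arg-pNA added. Activity read as OD increase at 405 nm. Percent inhibition set against a vehicle control. IC50 from a four-parameter logistic fit.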

For data set [5], the target named is T1, Cathepsin K. The data set is described as follows: Inhibition of Cathepsin K at pH 7. Put shortly: as §2
For data set [6], the target named is T1, Cathepsin K. Put plainly: Inhibitory activity tested against Human Cathepsin K […] using gelatinase assay. An outline of the steps: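 Recombinant human cathepsin K gelatinase activity on DQ gelatin, 0.25 mg/mL final. Run in 50 mM MES pH 5.5 with 2.5 mM DTT, 2.5 mM EDTA and 10% DMSO, enzyme 2–4 nM, 30 min compound preincubation. Fluorescein release read at ex 495/em 515 nm. IC50 from a four-parameter logistic fit.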

For data set [7], the target named is T1, Cathepsin K. Put plainly: Inhibitory constant against human cathepsin K. Put shortly:
(§3)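 Slow-binding kinetics with cathepsin K (0.1 nM final, added to start the reaction) in 50 mM MES pH 5.5, 2.5 mM DTT, 2.5 mM EDTA, 10% DMSO, room temperature, stirred 1 mL cells. Z-Phe-Arg-AMC at 10-fold below Km (Km 30 μM), fluorescence ex 355/em 460 nm. Progress curves fitted for kobs; Ki, kon, koff averaged over at least three inhibitor concentrations.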

Data set [8] deals with T2, Cathepsin K (Homo sapiens) (UniProt P43235).
T2 sequence (whole entry): T1 sequence (P43235 whole entry)
The data set is described as follows: Pre-steady-state kinetic parameter for inhibition of human cathepsin K. An outline of the steps:
as §3

The nature of data set [9]: Half life period in rat after (iv) administration. The format is ADME, organism-based. Conditions: in vivo. An outline of the steps: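 Rats dosed intravenously in PEG-200/water (3:2), dosing volume 1 mL/kg; half-life derived from mean plasma levels.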
Data set [10] is described as follows: Bioavailability after oral administration of 20 mg/kg in rat. Particulars: in vivo. Type of data set: ADME, organism-based. Put shortly: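 Rats dosed orally at 20 mg/kg as a 1% methocel suspension, dosing volume 10 mL/kg; plasma levels followed over time and oral bioavailability derived.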
The next data set deals with T3, Papain (Carica papaya, UniProt P00784).
T3 sequence (P00784 whole entry): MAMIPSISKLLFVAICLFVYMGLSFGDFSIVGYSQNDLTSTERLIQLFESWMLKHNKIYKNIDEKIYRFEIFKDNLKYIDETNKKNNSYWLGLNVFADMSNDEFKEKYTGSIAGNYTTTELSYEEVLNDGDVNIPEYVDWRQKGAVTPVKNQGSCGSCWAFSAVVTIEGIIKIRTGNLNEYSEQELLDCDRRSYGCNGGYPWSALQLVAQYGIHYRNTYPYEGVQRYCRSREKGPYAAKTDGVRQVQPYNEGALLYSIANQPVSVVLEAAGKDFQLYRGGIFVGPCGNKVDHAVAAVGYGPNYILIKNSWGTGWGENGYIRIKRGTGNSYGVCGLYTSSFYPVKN
Put plainly: Inhibitory activity tested against papain at a pH 5.5.

Procathepsin L, sequence (P07711 whole entry): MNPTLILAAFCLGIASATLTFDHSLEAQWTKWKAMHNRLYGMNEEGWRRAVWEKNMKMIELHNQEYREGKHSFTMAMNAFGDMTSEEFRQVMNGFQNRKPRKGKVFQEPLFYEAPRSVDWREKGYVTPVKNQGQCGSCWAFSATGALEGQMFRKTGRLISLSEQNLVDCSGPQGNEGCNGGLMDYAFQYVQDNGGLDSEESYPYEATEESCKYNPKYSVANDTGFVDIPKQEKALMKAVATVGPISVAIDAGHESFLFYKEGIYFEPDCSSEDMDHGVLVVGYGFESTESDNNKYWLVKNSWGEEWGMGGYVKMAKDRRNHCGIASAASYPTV

Regarding `N#CN1CCC(COCc2ccccc2)C1` (stereo not given), the IC50 against Cathepsin K [1] amounted to 100 nM; at Cathepsin B, 1100 nM; against Procathepsin L it was 150 nM.
For the compound `N#CN1CCC(CNS(=O)(=O)c2ccccc2)C1` (stereo not given), the 50% inhibitory concentration (IC50) is 200 nM against Cathepsin K [1], 1500 nM on Cathepsin B and 350 nM against Procathepsin L.
In the case of `N#CN1CCCC1CNC(=O)c1ccccc1` (stereo not given), the values for the IC50 on Cathepsin K [1], on Cathepsin B and at Procathepsin L were 13700 nM, 75000 nM and 23000 nM, respectively.
For `N#CN1CCCC1CNS(=O)(=O)c1ccccc1` (stereo not given), the IC50 was 12100 nM against Cathepsin K [1] and 11500 nM against Procathepsin L.
Regarding `CCN(C#N)CC`, the IC50 against Cathepsin K [1], against Cathepsin B and against Procathepsin L was > 100000 nM in each case.
Regarding `N#CN1CCC(NC(=O)c2ccc(-c3ccccc3)cc2)C1` (stereo not given), the values for the IC50 against Cathepsin K [1], against Cathepsin B and on Procathepsin L were 290 nM, 300 nM and 850 nM, respectively.
On to `N#CN1Cc2cc3ccccc3nc2C1`, for which the half-maximal inhibitory concentration (IC50) is 360 nM against Cathepsin K [2]; 11400 nM at Cathepsin K [3]; 340 nM at Cathepsin K [4]; 280 nM against Cathepsin K [5]; 360 nM on Cathepsin K [6]; 370 nM at Cathepsin K [1]. Further, the IC50 turned out to be 2300 nM against Cathepsin B, 450 nM against Procathepsin L and 370 nM against Cathepsin K [7]. Also, the Ki on Cathepsin K [7] came to 380 nM. For the same compound, in data set [8], the k off was 0.0025 s⁻¹. Moreover, in data set [8], the k on is 6590 M⁻¹ s⁻¹.
As for `N#CN1CC(OCc2ccccc2)C1`, the half-inhibitory concentration (IC50) at Cathepsin K [1] is 40 nM; on Cathepsin B, 500 nM; at Procathepsin L, 100 nM.
With `N#CN1CCC1`, the IC50 was 480 nM on Cathepsin K [2]; > 100000 nM at Cathepsin K [3]; 450 nM against Cathepsin K [4]; 880 nM at Cathepsin K [5]; 100 nM against Cathepsin K [1]; 2000 nM at Cathepsin B. Also, the IC50 at Procathepsin L worked out at 430 nM.
For the compound `N#CN1CC(OCC2CCCCC2)C1`, the IC50 came out at 20 nM at Cathepsin K [1], 500 nM against Cathepsin B and 100 nM at Procathepsin L.
On to `N#CN1CCC(NC(=O)c2ccccc2)C1` (stereo not given), for which the IC50 against Cathepsin K [1] came to 370 nM; on Cathepsin B, 4200 nM; against Procathepsin L it was 1750 nM.
As to `N#CN1CC(CNC(=O)C2CCCCC2)C1`, the IC50 against Cathepsin K [2] was 27 nM; on Cathepsin K [3] it was > 100000 nM; on Cathepsin K [4] it was 16 nM; against Cathepsin K [5], 38 nM; against Cathepsin K [6] it was 10 nM.
On to `N#CN1CC(CNS(=O)(=O)c2ccccc2)C1`, for which the IC50 against Cathepsin K [1] stood at 20 nM; at Cathepsin B it was 300 nM; on Procathepsin L, 50 nM; on Cathepsin K [7], 17 nM. On Cathepsin K [7], the Ki came to 20 nM. The compound also had a k off in data set [8] of 0.0028 s⁻¹. This compound gave a k on in [8] of 141000 M⁻¹ s⁻¹.
The compound `N#CN1CCC(NS(=O)(=O)c2ccccc2)C1` (stereo not given) gave a half-life in [9] of 2 h. The compound further gave a bioavailability in data set [10] of 38%. The IC50 worked out at 18 nM against Cathepsin K [6]; 50 nM at Cathepsin K [1]; 1400 nM against Cathepsin B; 80 nM at Procathepsin L; 81 nM against Cathepsin K [7]; 230 nM on Papain. Moreover, the Ki at Cathepsin K [7] amounted to 90 nM. Moreover, the k off in data set [8] was found to be 0.0019 s⁻¹. The same compound displayed a k on in [8] of 19900 M⁻¹ s⁻¹.
Consider `N#CN1CC(CNC(=O)c2ccccc2)C1`, for which the IC50 came out at 70 nM against Cathepsin K [1], 250 nM against Cathepsin B and 650 nM on Procathepsin L.
As for `N#CN1CCCC1` [CYANO-PYRROLIDINE], the IC50 on Cathepsin K [2] was 1500 nM; at Cathepsin K [3] it was 3400 nM; on Cathepsin K [4], 1630 nM; at Cathepsin K [5], 2300 nM; against Cathepsin K [1], 1000 nM; at Cathepsin B it was 15000 nM. This compound also yielded an IC50 against Procathepsin L of 4000 nM.
`N#CN1CCC(NC(=O)OCc2ccccc2)C1` (stereo not given): the IC50 on Cathepsin K [2] was found to be 90 nM; against Cathepsin K [3] it was 150 nM; at Cathepsin K [4] it was 60 nM; against Cathepsin K [5], 50 nM; at Cathepsin K [6] it was 20 nM; against Cathepsin K [1] it was 40 nM. The IC50 at Cathepsin B turned out to be 200 nM; against Procathepsin L it was 54 nM; against Cathepsin K [7] it was 40 nM. This compound yielded a Ki at Cathepsin K [7] of 140 nM. The compound also came in with a k off in [8] of 0.0056 s⁻¹. For the same compound, in data set [8], the k on is 67300 M⁻¹ s⁻¹.
